Measurements: ChEMBL document CHEMBL1125428, “Development of 2,3-dihydro-6-(3-phenoxypropyl)-2-(2-phenylethyl)-5-benzofuranol (L-670,630) as a potent and orally active inhibitor of 5-lipoxygenase” (J Med Chem, 1992)

Assays:
[1] = biological target: T1, Polyunsaturated fatty acid 5-lipoxygenase (Rattus norvegicus, UniProt P12527); test: Tested for its inhibitory activity against arachidonic acid in rat 5-lipoxygenase.
T1 sequence (P12527 whole entry): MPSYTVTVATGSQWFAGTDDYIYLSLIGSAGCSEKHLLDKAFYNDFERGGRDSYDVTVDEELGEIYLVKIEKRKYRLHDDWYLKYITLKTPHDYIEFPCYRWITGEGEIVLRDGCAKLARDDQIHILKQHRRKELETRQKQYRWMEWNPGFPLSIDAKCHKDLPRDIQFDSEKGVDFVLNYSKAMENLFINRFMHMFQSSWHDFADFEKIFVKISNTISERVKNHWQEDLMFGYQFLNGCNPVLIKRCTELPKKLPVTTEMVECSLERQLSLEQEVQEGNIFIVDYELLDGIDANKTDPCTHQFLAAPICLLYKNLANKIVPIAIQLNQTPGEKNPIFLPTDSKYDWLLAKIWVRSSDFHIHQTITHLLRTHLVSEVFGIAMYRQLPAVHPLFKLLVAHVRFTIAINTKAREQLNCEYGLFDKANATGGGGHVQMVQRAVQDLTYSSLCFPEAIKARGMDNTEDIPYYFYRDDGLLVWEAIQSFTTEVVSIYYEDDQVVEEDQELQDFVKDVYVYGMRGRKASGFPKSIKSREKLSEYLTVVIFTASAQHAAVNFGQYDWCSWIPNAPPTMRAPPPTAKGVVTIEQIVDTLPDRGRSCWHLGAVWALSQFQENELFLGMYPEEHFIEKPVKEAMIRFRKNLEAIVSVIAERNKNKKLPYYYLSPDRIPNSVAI
In short: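 10000g supernatant from rat PMN leukocytes incubated 10 min with [14C]arachidonic acid. 5-Lipoxygenase activity taken as percentage conversion to 5-HETE plus 5,12-diHETEs.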

Rattus norvegicus [2] = test: Percentage inhibition against antigen induced dyspnea in hyperactive inbred rat at a dose of 0.05 mg/kg; type: functional
In short: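 Inbred hyperreactive rats, six per group, dosed po 2 h before aerosol ovalbumin challenge, with drug suspension or vehicle (0.4% Methocel/0.5% Tween 80, 10 mL/kg). Methysergide 3 mg/kg iv given 5 min before antigen. Dyspnea duration recorded by pneumotachograph. % inhibition of duration is relative to vehicle controls. Student's t test used; ED50 from linear regression.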

Rattus norvegicus [3] = test: Total radioactivity in tissues of male sd rats dosed orally with H-labeled compound at 21 mg/kg after 30 min in lung; type: functional; details: route oral
In short: (§1)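 Male Sprague-Dawley rats received ³H-labelled drug (phenoxy ring, 3.96 μCi/mg) in PEG-400 by gavage at 21 mg/kg. Animals were killed at 5, 15, 30 min and at 1, 2, 4, 24 and 48 h. Homogenates were pooled per group, and total radioactivity was measured as the mean of duplicate combustions, in μg equiv/g. Two or three rats were used per point, except one rat at 24 and 48 h.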

Rattus norvegicus [4] = test: Total radioactivity in tissues of male sd rats dosed intravenously with H-labeled compound at 21 mg/kg after 10 min in kidney; type: functional; details: route intravenous
In short: (§2)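 Male Sprague-Dawley rats given ³H compound iv via femoral vein in PEG-400, 21 mg/kg, 3.96 μCi/mg. Killed at 2, 10, 30 min, 1, 2 and 4 h. Total radioactivity measured by combustion of composited tissue homogenates, in duplicate. Two or three rats per time point, one at 10 and 30 min.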

Rattus norvegicus [5] = test: Total radioactivity in tissues of male sd rats dosed intravenously with H-labeled compound at 21 mg/kg after 10 min in lung; type: functional; details: route intravenous; in short: as §2
Rattus norvegicus [6] = test: Total radioactivity in tissues of male sd rats dosed intravenously with H-labeled compound at 21 mg/kg after 1 hr in plasma; type: functional; details: route intravenous
Rattus norvegicus [7] = test: Total radioactivity in tissues of male sd rats dosed intravenously with H-labeled compound at 21 mg/kg after 2 hr in lung; type: functional; details: route intravenous; in short: as §2
Rattus norvegicus [8] = test: Total radioactivity in tissues of male sd rats dosed intravenously with H-labeled compound at 21 mg/kg after 2 hr in plasma; type: functional; details: route intravenous
Rattus norvegicus [9] = test: Total radioactivity in tissues of male sd rats dosed intravenously with H-labeled compound at 21 mg/kg after 2 min in kidney; type: functional; details: route intravenous; in short: as §2
Rattus norvegicus [10] = test: Total radioactivity in tissues of male sd rats dosed intravenously with H-labeled compound at 21 mg/kg after 30 min in liver; type: functional; details: route intravenous; in short: as §2
Rattus norvegicus [11] = test: Total radioactivity in tissues of male sd rats dosed intravenously with H-labeled compound at 21 mg/kg after 30 min in lung; type: functional; details: route intravenous; in short: as §2
Rattus norvegicus [12] = test: Total radioactivity in tissues of male sd rats dosed intravenously with H-labeled compound at 21 mg/kg after 30 min in plasma; type: functional; details: route intravenous
Rattus norvegicus [13] = test: Total radioactivity in tissues of male sd rats dosed orally with H-labeled compound at 21 mg/kg after 5 min in lung; type: functional; details: route oral; in short: as §1
Rattus norvegicus [14] = test: Total radioactivity in tissues of male sd rats dosed intravenously with H-labeled compound at 21 mg/kg after 4 hr in liver; type: functional; details: route intravenous
In short: (§3)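 ³H label in the phenoxy ring, dissolved in PEG-400, specific activity 3.96 μCi/mg, given iv via femoral vein at 21 mg/kg to male Sprague-Dawley rats. Animals were killed at 2, 10, 30 min, 1, 2 and 4 h. Tissues from each group were pooled and homogenized, and total radioactivity was measured by combustion, averaged over duplicate combustions. Results are expressed as μg equiv/g. Two or three rats were used per time point.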

Rattus norvegicus [15] = test: Total radioactivity in tissues of male sd rats dosed intravenously with H-labeled compound at 21 mg/kg after 4 hr in plasma; type: functional; details: route intravenous; in short: as §3
Rattus norvegicus [16] = test: Total radioactivity in tissues of male sd rats dosed orally with H-labeled compound at 21 mg/kg after 15 min in kidney; type: functional; details: route oral; in short: as §1
Rattus norvegicus [17] = test: Total radioactivity in tissues of male sd rats dosed orally with H-labeled compound at 21 mg/kg after 1 hr in kidney; type: functional; details: route oral; in short: as §1
Rattus norvegicus [18] = test: Total radioactivity in tissues of male sd rats dosed orally with H-labeled compound at 21 mg/kg after 1 hr in plasma; type: functional; details: route oral; in short: as §1
Rattus norvegicus [19] = test: Total radioactivity in tissues of male sd rats dosed orally with H-labeled compound at 21 mg/kg after 24 hr r in kidney; type: functional; details: route oral; in short: as §1
Rattus norvegicus [20] = test: Total radioactivity in tissues of male sd rats dosed orally with H-labeled compound at 21 mg/kg after 24 hr r in liver; type: functional; details: route oral; in short: as §1
Rattus norvegicus [21] = test: Total radioactivity in tissues of male sd rats dosed orally with H-labeled compound at 21 mg/kg after 24 hr r in lung; type: functional; details: route oral; in short: as §1
Rattus norvegicus [22] = test: Total radioactivity in tissues of male sd rats dosed orally with H-labeled compound at 21 mg/kg after 30 min in kidney; type: functional; details: route oral; in short: as §1
Rattus norvegicus [23] = test: Total radioactivity in tissues of male sd rats dosed orally with H-labeled compound at 21 mg/kg after 48 hr in lung; type: functional; details: route oral; in short: as §1
[24] = biological target: Arachidonate 5-lipoxygenase (Homo sapiens); test: Inhibitory activity of LTB4 production in human PMN
Rattus norvegicus [25] = test: Amount of radioactivity elute with H-labeled at 21 mg/kg after 4 hr using RP-HPLC. at a dose of […] in lung of male sd rat.
Rattus norvegicus [26] = test: Amount of radioactivity elute with H-labeled at 21 mg/kg after 1 hr using RP-HPLC. at a dose of 2.02 ug/g in lung of male sd rat.

Oc1cc2c(cc1CCCOc1ccccc1)OC(CCc1ccccc1)C2 (stereo unspecified)
IC50 [1]: 23 nM | inhibition in vivo at 0.05 mg/kg (Rattus norvegicus [2]): 50% | Total radioactivity (Rattus norvegicus [3]): 4.11 ug equiv g-1 | Total radioactivity (Rattus norvegicus [4]): 54.13 ug equiv g-1 | Total radioactivity (Rattus norvegicus [5]): 75.08 ug equiv g-1 | Total radioactivity (Rattus norvegicus [6]): 3.34 ug equiv g-1 | Total radioactivity (Rattus norvegicus [7]): 1.6 ug equiv g-1 | Total radioactivity (Rattus norvegicus [8]): 0.88 ug equiv g-1 | Total radioactivity (Rattus norvegicus [9]): 51.19 ug equiv g-1 | Total radioactivity (Rattus norvegicus [10]): 41.11 ug equiv g-1 | Total radioactivity (Rattus norvegicus [11]): 56.91 ug equiv g-1 | Total radioactivity (Rattus norvegicus [12]): 5.81 ug equiv g-1 | Total radioactivity (Rattus norvegicus [13]): 473.13 ug equiv g-1 | Total radioactivity (Rattus norvegicus [14]): 9.87 ug equiv g-1 | Total radioactivity (Rattus norvegicus [15]): 1.18 ug equiv g-1 | Total radioactivity (Rattus norvegicus [16]): 5.5 ug equiv g-1 | Total radioactivity (Rattus norvegicus [17]): 1.62 ug equiv g-1 | Total radioactivity (Rattus norvegicus [18]): 1.41 ug equiv g-1 | Total radioactivity (Rattus norvegicus [19]): 0.15 ug equiv g-1 | Total radioactivity (Rattus norvegicus [20]): 0.68 ug equiv g-1 | Total radioactivity (Rattus norvegicus [21]): 0.1 ug equiv g-1 | Total radioactivity (Rattus norvegicus [22]): 0.85 ug equiv g-1 | Total radioactivity (Rattus norvegicus [23]): 0.09 ug equiv g-1 | IC50 [24]: 6 nM | Activity (Rattus norvegicus [25]): 8.9% | Activity (Rattus norvegicus [26]): 56.3%
